Measurements collected from several papers.
Each line is one published result; the experiments were not run side by side.
FLT3: Receptor-type tyrosine-protein kinase FLT3 (FLT3, Homo sapiens, UniProt P36888)
FLT3 D835H: Receptor-type tyrosine-protein kinase FLT3 (FLT3, Homo sapiens, UniProt P36888, D835H)
FLT3 N841I: Receptor-type tyrosine-protein kinase FLT3 (FLT3, Homo sapiens, UniProt P36888, N841I)
FLT3 D835V: Receptor-type tyrosine-protein kinase FLT3 (FLT3, Homo sapiens, UniProt P36888, D835V)
FLT3 R834Q: Receptor-type tyrosine-protein kinase FLT3 (FLT3, Homo sapiens, UniProt P36888, R834Q)
FLT3 D835Y: Receptor-type tyrosine-protein kinase FLT3 (FLT3, Homo sapiens, UniProt P36888, D835Y)

Compound	target	assay	setting	quantity	value
Nc1ncnc2occ(-c3ccc(NC(=O)Nc4cc(C(F)(F)F)ccc4F)cc3)c12	FLT3	cell-free assay, inhibitor	20 µM	remaining signal	1.8%
CN(CCCC(F)(F)F)c1nccc(-c2cnn3ncccc23)n1	FLT3 D835H	binding	1 µM	remaining binding	96%
CCCOc1ccc([C@H]2[C@H](C(=O)O)[C@@H](c3ccc4c(c3)OCO4)CN2CC(=O)Nc2c(CC)cccc2CC)cc1	FLT3 N841I	cell-free assay, competition with immobilised ligand	1 µM	remaining binding	93%
O=C(NCCCN1CCOCC1)c1ccc(Nc2ncc(Cl)c(-c3ccc(Cl)s3)n2)cc1	FLT3 D835V	binding, competition with immobilised ligand	1 µM	remaining binding	1.3%
CC(=O)N1CCC(c2ccc(C(=O)NC(=N)N)cc2C(F)(F)F)CC1	FLT3	cell-free assay, competition with immobilised ligand	1 µM	remaining binding	100%
CC1CCCN1c1nccc(-c2cnn3ncccc23)n1 (stereo not drawn)	FLT3 R834Q	binding	1 µM	remaining binding	100%
CCN(CC)c1ccc(C2=NNC(=O)CC2C)cc1[N+](=O)[O-] (stereo not drawn)	FLT3	enzyme activity, inhibitor	10 µM	remaining activity	89%
C[C@H](c1ccc(F)cc1)N(Cc1cccc(C(=O)O)c1)C(=O)c1cnc2ccccc2c1	Receptor-type tyrosine-protein kinase FLT3 (FLT3, Homo sapiens, UniProt P36888, ITD)	cell-free assay, competition with immobilised ligand	1 µM	remaining binding	100%
CN(C)c1ncc(F)c(-c2cnn3ncccc23)n1	FLT3 R834Q	binding	1 µM	remaining binding	65%
Cn1nc(C(F)(F)F)cc1-c1cnc(N2CCc3cc(S(=O)(=O)Nc4c(F)cc(Cl)cc4F)cc(N4CCCC4=O)c32)nc1	FLT3 N841I	cell-free assay, competition with immobilised ligand	1 µM	remaining binding	94%
CN(c1nccc(-c2cnn3ncccc23)n1)C1CC1	FLT3 D835H	binding	1 µM	remaining binding	100%
Cc1ccc(C(=O)Nc2ccc(CN3CCN(C)CC3)c(C(F)(F)F)c2)cc1C#Cc1cnc2cccnn12	FLT3 N841I	enzyme activity, inhibitor	23.5 nM	remaining activity	0%
O=C(NCCCN1CCOCC1)c1ccc(Nc2nccc(-c3cc4ccccc4s3)n2)cc1	FLT3	binding, competition with immobilised ligand	1 µM	remaining binding	61%
Cc1cc(NC(=O)c2cccc3cc(-c4cccc5[nH]nc(N)c45)ccc23)ccc1F	FLT3 D835Y	enzyme activity, inhibitor	0.1 µM	activity vs control	98%
COc1cc2ncnc(Nc3ccc(F)c(Cl)c3)c2cc1OCCCN1CCOCC1	FLT3	cell-free assay	0.5 µM	remaining signal	56.5%
C[C@@H]1CCN(c2nccc(-c3cnn4ncccc34)n2)C1	FLT3 N841I	binding	1 µM	remaining binding	99%
Cc1cc(C)c(-n2ccn3nc(-c4cccnc4)cc23)cc1NC(=O)c1cc(C#N)cc(S(F)(F)(F)(F)F)c1	FLT3 R834Q	cell-free assay, competition with immobilised ligand	0.1 µM	remaining binding	62.3%
Cc1ccc(C(=O)NCc2ccsc2)cc1C#Cc1cn(C(C)C)c2ncnc(N)c12	FLT3 D835Y	enzyme activity, inhibitor	1 µM	activity vs control	118%
N[C@@H]1CCN(c2nccc(-c3cnn4ncccc34)n2)C1	FLT3 D835H	binding	1 µM	remaining binding	100%
CNC(=O)c1cc(Oc2ccc(NC(=O)Nc3ccc(Cl)c(C(F)(F)F)c3)cc2)ccn1	FLT3	cell-free assay	0.5 µM	remaining signal	9.22%
COc1cc(-c2cn(C3CCc4c(F)cccc4N(CC(F)(F)F)C3=O)nn2)ccc1-n1cnc(C)c1 (stereo not drawn)	FLT3 D835V	cell-free assay, competition with immobilised ligand	1 µM	remaining binding	97%
Cc1cnc(Nc2ccc(C(=O)N3CCC(N4CCCC4)CC3)cc2)nc1-c1cc2ccccc2s1	FLT3 D835H	binding, competition with immobilised ligand	1 µM	remaining binding	1.1%
CCCCN(CCCC)C(=O)CN1C[C@H](c2cc(OC)c3c(c2)OCO3)[C@@H](C(=O)O)[C@@H]1CC(C)(C)CCC	FLT3 N841I	cell-free assay, competition with immobilised ligand	1 µM	remaining binding	100%
Cc1cnn2ncc(-c3ccnc(N(C)C)n3)c2c1	FLT3 D835Y	binding	1 µM	remaining binding	81%
